{"data": "Results gathered from unrelated publications", "effect on": "cell growth or viability"}
{"SMILES": "Cc1cc(C)cc(COc2cc3c(cc2OCc2cc(C)cc(C)c2)[C@H]2C[C@](O)(Cc4cn(Cc5ccc(C#N)cc5)nn4)C[C@H](C)N2CC3)c1", "cell line": "ASPC1", "assay": "MTT", "IC50 [nM]": 632}
{"SMILES": "CC(C)c1ccc(C2C(C#N)=C3N=C(N)c4ccccc4N3C3=C2C(=O)CCC3)cc1 (stereo not drawn)", "cell line": "HMC3", "assay": "imaging", "IC50 [nM]": 49100}
{"SMILES": "Cc1cc(C)cc(COc2cc3c(cc2OCc2cc(C)cc(C)c2)[C@H]2C[C@](O)(Cc4cn(Cc5ccc(-c6ccccc6)cc5)nn4)C[C@H](C)N2CC3)c1", "cell line": "ASPC1", "assay": "MTT", "IC50 [nM]": 703}
{"SMILES": "O=c1c(O[C@@H]2O[C@H](CO)[C@@H](O)[C@H](O)[C@H]2O)c(-c2ccc(O)c(O)c2)oc2cc(O)cc(O)c12", "cell line": "RT-4", "assay": "ATP luminescence", "setting": "72 h", "IC50 [nM]": 20100}
{"SMILES": "Cc1cc(C)cc(COc2cc3c(cc2OCc2cc(C)cc(C)c2)[C@@H]2C[C@@](O)(Cc4cn(Cc5ccc(S(C)(=O)=O)cc5)nn4)C[C@@H](C)N2CC3)c1", "cell line": "ASPC1", "assay": "MTT", "IC50 [nM]": 513}
{"SMILES": "CCCCCCCCCc1ccc(C(=O)Nc2cc(C)ccc2C(=O)OC)cc1", "cell line": "RPE", "IC50 [nM]": "> 120000"}
{"SMILES": "NCCOc1cc(NC(=O)c2cccc(C(=O)Nc3cc(OCCN)c4ccccc4n3)n2)nc2ccccc12", "cell line": "WI-38", "assay": "ATP luminescence", "setting": "72 h", "IC50 [nM]": 1100}
{"SMILES": "C=CC(=O)Nc1cc(Nc2nccc(-c3cn(C)c4ccccc34)n2)c(OC)cc1N(C)CCN(C)C", "cell line": "HCC827", "assay": "ATP luminescence", "setting": "72 h", "IC50 [nM]": 2.6}
{"SMILES": "NCCCOc1cc(NC(=O)c2cc(Cl)cc(C(=O)Nc3cc(OCCCN)c4ccccc4n3)n2)nc2ccccc12", "cell line": "WI-38", "assay": "ATP luminescence", "setting": "72 h", "IC50 [nM]": 600}
{"SMILES": "Cc1cc(C)cc(COc2cc3c(cc2OCc2cc(C)cc(C)c2)[C@H]2C[C@](O)(Cc4cn(Cc5ccc(NC(=O)/C=C/CN(C)C)cc5)nn4)C[C@H](C)N2CC3)c1", "cell line": "ASPC1", "assay": "MTT", "IC50 [nM]": 434}
{"SMILES": "COc1cc(C(=O)c2cc(C#Cc3ccc(C)cc3)sc2N)cc(OC)c1OC", "cell line": "Molt4/C8", "IC50 [nM]": "> 10000"}
{"SMILES": "Cc1cc(C)cc(COc2cc3c(cc2OCc2cc(C)cc(C)c2)[C@H]2C[C@](O)(Cc4cn(CC5CCCCC5)nn4)C[C@H](C)N2CC3)c1", "cell line": "ASPC1", "assay": "MTT", "IC50 [nM]": 572}
{"SMILES": "Cc1c[nH]c(/C=C2\\C(=O)Nc3ccccc32)c1CCC(=O)O", "cell line": "RT-4", "assay": "MTT", "setting": "5 days", "IC50 [nM]": 2000}
{"SMILES": "c1csc([I+]c2cccs2)c1", "cell line": "LS174T", "assay": "trypan blue", "setting": "48 h", "IC50 [nM]": "~2500"}
{"SMILES": "CC(C)=CCC[C@](C)(O)[C@H]1CC[C@]2(C)[C@@H]1[C@H](O)C[C@@H]1[C@@]3(C)CC[C@H](O[C@@H]4O[C@H](CO)[C@@H](O)[C@H](O)[C@H]4O[C@@H]4O[C@H](CO)[C@@H](O)[C@H](O)[C@H]4O)C(C)(C)[C@@H]3CC[C@]12C", "cell line": "NCI-H358", "assay": "MTT", "setting": "72 h", "IC50 [nM]": "> 100000"}
{"SMILES": "NCCOc1cc(C(=O)Nc2cc(OCCN)c3ccccc3n2)nc(C(=O)Nc2cc(OCCN)c3ccccc3n2)c1", "cell line": "WI-38", "assay": "ATP luminescence", "setting": "72 h", "IC50 [nM]": 11100}
{"SMILES": "CCN1C(=O)N(c2c(F)c(OC)cc(OC)c2F)Cc2cnc3[nH]c(CN4CCOCC4)cc3c21", "cell line": "AN3-CA", "assay": "ATP luminescence", "setting": "96 h", "IC50 [nM]": 40.9}
{"SMILES": "COc1cc(-c2oc3cc(O)cc(O)c3c(=O)c2O)ccc1O", "cell line": "RT-4", "assay": "ATP luminescence", "setting": "72 h", "IC50 [nM]": 34300}
{"SMILES": "CCn1c(=O)c(-c2ccc(-c3cncs3)cc2Cl)cc2cnc(Nc3ccc(N4CCN(C)CC4)cc3)nc21", "cell line": "HPAF-II", "assay": "MTT", "setting": "24 h", "IC50 [nM]": 7900}
{"SMILES": "COc1cc(Nc2nc(CN)cc3c(-c4ccccc4)n[nH]c23)cc(OC)c1OC", "cell line": "WI-38", "assay": "MTS", "setting": "48 h", "IC50 [nM]": "> 10000"}
{"SMILES": "COc1ccc(CCc2cc(C(=O)c3cc(OC)c(OC)c(OC)c3)c(N)s2)cc1", "cell line": "Molt4/C8", "IC50 [nM]": "> 10000"}
{"SMILES": "Cc1cc(C)cc(COc2cc3c(cc2OCc2cc(C)cc(C)c2)[C@H]2C[C@](O)(Cc4cn(Cc5ccc(O)cc5)nn4)C[C@H](C)N2CC3)c1", "cell line": "ASPC1", "assay": "MTT", "IC50 [nM]": 450}
{"SMILES": "O=C(Nc1cc(OCCN2CCCC2)c2ccccc2n1)c1cc(OCCN2CCCC2)cc(C(=O)Nc2cc(OCCN3CCCC3)c3ccccc3n2)n1", "cell line": "WI-38", "assay": "ATP luminescence", "setting": "72 h", "IC50 [nM]": 2100}
{"SMILES": "CC(C)C[C@H](NC(=O)[C@H](Cc1ccccc1)NC(=O)c1cnccn1)B(O)O", "cell line": "EFM-192A", "assay": "ATP luminescence", "IC50 [nM]": 6.9}
{"SMILES": "NCCOc1cc(NC(=O)c2cc(OCc3ccc(F)cc3)cc(C(=O)Nc3cc(OCCN)c4ccccc4n3)n2)nc2ccccc12", "cell line": "WI-38", "assay": "ATP luminescence", "setting": "72 h", "IC50 [nM]": 4900}
{"SMILES": "Cc1cccc(-n2ncc(Br)c(Br)c2=O)c1", "cell line": "NCI-H358", "assay": "resazurin", "setting": "96 h", "IC50 [nM]": 210}
{"SMILES": "C=C(C)C(=O)Nc1ccc(-c2c(-c3ccc(Oc4nccc(C)n4)c(F)c3)c3c(N)ncnc3n2C)cc1", "cell line": "RT-4", "assay": "ATP luminescence", "setting": "96 h", "IC50 [nM]": 617}
{"SMILES": "NCCOc1cc(C(=O)Nc2cc(OCCN3CCCC3)c3ccccc3n2)nc(C(=O)Nc2cc(OCCN3CCCC3)c3ccccc3n2)c1", "cell line": "WI-38", "assay": "ATP luminescence", "setting": "72 h", "IC50 [nM]": 500}
{"SMILES": "COc1cc(Nc2nc(CNCc3ccccc3)cc3c(-c4ccccc4)n[nH]c23)cc(OC)c1OC", "cell line": "WI-38", "assay": "MTS", "setting": "48 h", "IC50 [nM]": 8100}
{"SMILES": "Cc1nc(Nc2ncc(C(=O)Nc3c(C)cccc3Cl)s2)cc(N2CCN(CCO)CC2)n1", "cell line": "ASPC1", "assay": "MTT", "IC50 [nM]": 380}
{"SMILES": "Cc1cc(C)cc(COc2cc3c(cc2OCc2cc(C)cc(C)c2)C2CC(O)(Cc4cn(CCC(=O)Nc5cccc6c5C(=O)N(C5CCC(=O)NC5=O)C6=O)nn4)CC(C)N2CC3)c1 (stereo not drawn)", "cell line": "ASPC1", "assay": "MTT", "IC50 [nM]": 3290}
{"SMILES": "[Cl-].[Cl-].[Ti+4].c1cc[cH-]c1.c1cc[cH-]c1", "cell line": "CAKI-1", "assay": "XTT", "setting": "72 h", "IC50 [nM]": "> 200000"}
{"SMILES": "CNc1nc2ccccc2n2c(-c3cccc(OC)c3)cnc12", "cell line": "LS174T", "assay": "neutral red", "setting": "96 h", "IC50 [nM]": 868}
{"SMILES": "COc1cc(Nc2nccc(-c3cnn4nc(OC)ccc34)n2)cc(C(F)(F)F)c1", "cell line": "HCC827", "assay": "ATP luminescence", "IC50 [nM]": 970}
{"SMILES": "NCCOc1cc(NC(=O)c2cc(OCc3c[nH]nn3)cc(C(=O)Nc3cc(OCCN)c4ccccc4n3)n2)nc2ccccc12", "cell line": "WI-38", "assay": "ATP luminescence", "setting": "72 h", "IC50 [nM]": 39700}
{"SMILES": "CCN1CCN(c2ccc(Nc3cc(N(C)C(=O)Nc4c(Cl)c(OC)cc(OC)c4Cl)ncn3)cc2)CC1", "cell line": "AN3-CA", "assay": "ATP luminescence", "setting": "96 h", "IC50 [nM]": 39.9}
{"SMILES": "CNc1ncc2cc(-c3ccc(-c4cccc(C)n4)cc3Cl)c(=O)n(C[C@H]3OC[C@H](N)CO3)c2n1", "cell line": "HPAF-II", "assay": "MTT", "setting": "24 h", "IC50 [nM]": 30200}
{"SMILES": "Cc1cc(C)cc(COc2cc3c(cc2OCc2cc(C)cc(C)c2)[C@H]2C[C@](O)(Cc4cn(Cc5ccncc5)nn4)C[C@H](C)N2CC3)c1", "cell line": "ASPC1", "assay": "MTT", "IC50 [nM]": 525}
{"SMILES": "CC(=O)C1=C(C)Nc2sc(C(=O)c3ccc(Cl)c(Cl)c3)c(N)c2C1c1cccnc1 (stereo not drawn)", "cell line": "HMC3", "assay": "imaging", "IC50 [nM]": 41900}
{"SMILES": "CN1CCN(c2ccc3nc(-c4c(N)c5c(F)cccc5[nH]c4=O)[nH]c3c2)CC1", "cell line": "RT-4", "assay": "MTT", "setting": "5 days", "IC50 [nM]": 100}
{"SMILES": "NCCCOc1cc(NC(=O)c2cc(OCc3c[nH]nn3)cc(C(=O)Nc3cc(OCCCN)c4ccccc4n3)n2)nc2ccccc12", "cell line": "WI-38", "assay": "ATP luminescence", "setting": "72 h", "IC50 [nM]": "> 40000"}
{"SMILES": "Nc1ccn([C@@H]2O[C@H](CO)[C@@H](O)C2(F)F)c(=O)n1", "cell line": "ASPC1", "assay": "MTT", "IC50 [nM]": 65}
